Bioassay records from PubChem BioAssay.
PHOSPHO1 inh: PubChem AID 1565 | Phosphoethanolamine/phosphocholine phosphatase (Homo sapiens), Q8TCT1 | recombinant PHOSPHO1, absorbance phosphatase assay | inhibition, % at 13.3 µM | 1.1% of 290,000 active; in the data active = inhibition above about 60%
Target sequence (Q8TCT1 whole entry, looked up): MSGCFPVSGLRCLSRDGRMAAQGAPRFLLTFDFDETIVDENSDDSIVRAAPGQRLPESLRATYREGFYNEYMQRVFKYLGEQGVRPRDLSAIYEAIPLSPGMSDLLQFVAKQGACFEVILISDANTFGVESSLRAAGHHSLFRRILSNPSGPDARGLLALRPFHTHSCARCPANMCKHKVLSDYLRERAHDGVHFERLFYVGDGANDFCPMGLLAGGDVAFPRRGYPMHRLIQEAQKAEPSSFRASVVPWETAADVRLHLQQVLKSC
core dimer inh: inhibitors of HCV core protein dimerization, primary screen, biochemical, TR-FRET, high-throughput; inhibition, % at 5 µM; TR-FRET GST/Flag-core106 dimerization, 1536-well; 0.33% of 300,000 active; AID 1899, 2009;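 active = inhibition above the mean of all tested compounds plus 3 SD, set per screening campaign, cut at about 45% in these data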
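Test system: GST/Flag-tagged HCV core106 proteins; Medium: KF-containing HEPES buffer, pH 7.45, DTT, CHAPS, BSA; Times: compound-protein-antibody incubation 4 h at 22.5 °C; Detection: TR-FRET 671 and 617 nm emission; Benchmarks: wells lacking GST-core106 and wells with excess unlabelled core106.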
AI-2 QS mod: Vibrio harveyi AI-2 quorum sensing modulators, primary screen, JMH597 strain, luminescence/OD600 ratio; activity change, % at 7.5 µM; Vibrio harveyi JMH597 AI-2 luminescence/OD600 ratio, 9 h; active compounds read low; strain lacks LuxN and CqsS sensors; 0 = neutral-control median; 0.4% of 300,000 active; in the data active = activity change below about -75%, passing the limit was not always enough; inconclusive = no clear call, values can overlap the other calls;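 also: luminescence divided by OD600 gain over 9 h not by final OD600 alone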
HSF1 activator: HSF-1 activators, primary screen, NIH3T3-HGL cells, MG132 stress, luminescence, single point | NIH3T3-HGL HSF-1 luciferase reporter, 8 h; 100% = twice DMSO control signal | activation, % at 9 µM | 1.7% of 300,000 active;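 active = mean replicate activation of at least 50% with a set share of replicates each reaching 50%; inconclusive = only one of those two conditions met; inactive = mean below 50% and too few replicates reaching it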;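 also: 0% = median of the neutral control wells and 100% = twice that signal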
ALR H2O2 inh: inhibitors of human ALR sulfhydryl oxidase, primary screen, biochemical, H2O2 detection, HRP-luminol luminescence, single point. FAD-linked sulfhydryl oxidase ALR (Homo sapiens), P55789. purified ALR, DTT oxidation. inhibition, % (concentration not given with the values). 3.8% of 290,000 active. AID 485317, 2010;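 active = mean replicate inhibition above about 79%, with every replicate also reaching it, limit read from the data; inconclusive = only one of the two criteria met; inactive = mean below limit and not every replicate reaching it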
Target sequence (P55789 whole entry, looked up): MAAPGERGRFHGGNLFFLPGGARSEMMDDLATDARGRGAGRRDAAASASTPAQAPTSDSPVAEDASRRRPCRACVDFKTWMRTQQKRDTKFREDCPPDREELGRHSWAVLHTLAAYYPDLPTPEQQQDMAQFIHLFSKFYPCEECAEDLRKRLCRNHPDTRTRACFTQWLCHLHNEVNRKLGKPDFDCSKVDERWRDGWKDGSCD
HSF1 inhib: HSF1 inhibitors in luciferase reporter cells, primary screen, cell-based, NIH3T3, luminescence; NIH3T3-HGL HSE-luciferase, MG132-induced, luminescence 8 h; active compounds read low; activity change, negative = inhibition, % at 7.5 µM (by protocol); 0.77% of 300,000 active; AID 2098, 2009;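 active = more than half of replicate wells show activity change below -50%, luminescence cut by over half; inconclusive = some wells, but at most half, below -50%; inactive = no replicate well below -50%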;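 also: luciferase reports HSF-1 transcriptional activity via heat shock element; 0% = median of DMSO wells and -100% = zero luminescence signal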
* marks the source's active call; other numbers are inactive results; ? = inconclusive; . = not tested or not shown. Rows were chosen to be rich in hits. Some 6.8% of all compounds tested hit in one or more screens of this group.

SMILES	PHOSPHO1 inh	core dimer inh	AI-2 QS mod	HSF1 activator	ALR H2O2 inh	HSF1 inhib
CCN(CCCNC(=O)COc1cc(=O)n(C)c2ccccc12)c1cccc(C)c1	18	-2	26	162*	98*	131
COc1cccc(N/N=C/c2cccc(Br)c2O)c1	-89	-7	10	-5	99*	-6
O=C(COc1ccc(Cl)cc1)N1CCN(C(=O)c2ccccc2F)CC1	37	1	34	-8	-8	0
COc1nc(Nc2ccc(O)cc2)nc(OC(C(F)(F)F)C(F)(F)F)n1	22	-1	4	8	99*	-3
COc1cccc(/C=N/NC(=O)c2ccc3nc[nH]c3c2)c1	33	-2	1	-1	93*	-7
CN(C)/C=C1\C(=O)Nc2ccccc21	8	-10	17	0	99*	-7
CCn1c(=O)c(C(=O)Nc2ccccc2)c(O)c2ccccc21	47	-3	13	6	-14	-6
CC(/C=C1\SC(=S)N(CC(=O)N2CCN(c3ccccc3)CC2)C1=O)=C\c1ccccc1	-1	50*	22	3	-14	-2
CCC(C)NC(=O)CSC1=Nc2ccccc2C2=NC(CC(=O)NCc3ccc(F)cc3)C(=O)N12 (stereo unspecified)	18	-8	14	25	.	8
Cc1c(C(=O)NC2CC2)oc2ccccc12	.	.	.	.	-2	.
Nc1cc([N+](=O)[O-])ccc1O	-3	-19	18	0	99*	-5
O=C(COC(=O)CC1c2ccccc2CCN1S(=O)(=O)c1ccccc1)Nc1ccccc1 (stereo unspecified)	-15	2	30	58*	-6	18
COc1ccc(/C=C/C(=O)NCCCc2ccccc2)cc1	1	3	6	62*	-6	25
Cc1cccc(C(=O)Nc2ccccc2C(=O)NCc2ccco2)c1	4	4	18	-33	-5	-20
O=C(O)c1cc(Cl)c(Cl)cc1C(=O)N1CCOCC1	15	0	5	-13	-6	-9
N#CCc1c(C#N)c(N)nc(N2CCN(C=O)CC2)c1C#N	-19	-2	33	-1	41	0
COc1cc(C(=O)N2CCSCC2)ccc1OC1CCN(C(C)=O)CC1	-5	-1	19	-66	-12	-55*
Fc1ccc(-c2cn3cc(C(F)(F)F)cc(Cl)c3n2)cc1	7	3	19	83*	-4	43
O=C(CCc1ccc(S(=O)(=O)N2CCOCC2)cc1)N/N=C/c1ccc(O)c(O)c1O	-9	-10	4	11	99*	-4
COc1ccc(/C=N/NC(=O)c2cccc([N+](=O)[O-])c2)cc1OC	50	1	22	14	-3	11
Oc1ccc(-c2csc(-c3ccccc3)n2)cc1O	18	-7	10	155*	99*	105
Oc1c(C=NCc2ccncc2)sc2ccccc12	-50	-12	-7	8	83*	2
CCN(CC)S(=O)(=O)c1ccc(C(=O)Nc2cc(S(=O)(=O)N3CCOCC3)ccc2O)cc1	.	.	.	.	-1	.
CCC(=O)Nc1cccc(NC(=S)NC(=O)c2ccccc2)c1	10	2	-1	54*	.	22
O=C(O)CNC(=O)c1cccc(C(F)(F)F)c1	32	5	-6	-19	-3	-9
SMILES	PHOSPHO1 inh	core dimer inh	AI-2 QS mod	HSF1 activator	ALR H2O2 inh	HSF1 inhib
CC(C)c1ccc(-c2nnn(CCC#N)n2)cc1	10	-2	-1	10	-5	7
COc1cccc(C2c3[nH]c4ccccc4c3C[C@H]3C(=O)N(C)CC(=O)N23)c1 (stereo partly specified)	.	4	12	12	98*	5
COc1ccc(/C=N/Nc2ccc([N+](=O)[O-])cc2)cc1O	24	-11	?	20	95*	28
COc1cc(/C=N/N=C/c2c[nH]c(=O)c(C#N)c2Nc2ccccc2)ccc1O	25	1	5	5	78*	-3
COc1cc2c3c(c1OC)C1(C=CC(=O)C=C1)CC3N(C(=O)c1ccccc1)CC2 (stereo unspecified)	30	-4	15	55*	4	25
Cc1cccc(OCCCC(=O)Nc2ccc(N(C)C)cc2)c1	3	-28	-2	16	92*	4
COCCCNC(=O)CCc1c(C)c2cc3c(C)coc3cc2oc1=O	18	7	3	17	1	-8
CC(NC(=O)CCCc1nnc2n(C)c(=O)c3sccc3n12)c1ccccc1 (stereo unspecified)	43	-2	31	1	-1	-2
O=C(CSc1nnc(CNC(=O)c2c(F)cccc2Cl)o1)Nc1ccc2c(c1)OCO2	23	-1	37	-7	97*	-8
Cc1ccc(-c2nc3ncccc3o2)cc1NC(=O)c1ccc([N+](=O)[O-])o1	39	-5	26	139*	-14	91
CCCNC(=O)c1oc2ccc3c(c2c1C)C(=O)CC(C)(C)O3	8	2	33	59*	-15	52
CCOc1cc2c(cc1OCC)C(c1ccc(OC)cc1)N(c1ccccc1)C(=O)C2 (stereo unspecified)	-18	1	16	-90	.	-85*
CCc1cc(C(c2ccc(OC)c(OC)c2)N2CCOCC2)c(NC(=O)c2ccccc2)s1 (stereo unspecified)	1	2	30	?	5	25
CCN(CC)c1ccc2nc3c4ccccc4c(=O)cc-3oc2c1	23	.	8	-68	-21	-63*
O=C(NCC1CCCO1)C1CCN(S(=O)(=O)c2cc(Cl)ccc2Cl)CC1 (stereo unspecified)	32	-4	12	1	37	-1
COc1ccccc1CCC(=O)Oc1ccccc1C#N	15	.	18	-9	85*	-8
